Reference: PubChem BioAssay AID822 (SRMLSC, 2007)
Calls of active or inactive are those of the source.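 How the source made its calls: active means half-maximal effective dose for blocking growth of human endothelial cells at most 100 µM; inactive means the rest.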

test system: HUVEC proliferation, viability ATP luminescence; assay: growth suppression of umbilical vein endothelial cells – cell-based, HUVEC, ATP luminescence, dose response (AID 822);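 further: cells exposed to compound for 72 h before the ATP read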
Procedure, shortened: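 Assay system: HUVEC primary endothelial cells, low passage (≤12); amount: 1250 HUVEC cells seeded per well; buffer or medium: EBM plus 2% FBS; read-out: percent viability relative to median untreated cell signal, EC50 via four-parameter fit; signal: luminescent ATP measurement with CellTiter-Glo reagent; schedule: 72 h exposure, 37 °C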

| Structure (SMILES) | EC50 |
| --- | --- |
| O=C(c1nn2c(C(F)(F)F)cc(-c3ccco3)nc2c1Br)N1CCCc2ccccc21 | 14.8 µM |
| CCOC(=O)N1CCc2c(sc(NC(=O)c3ccc(S(=O)(=O)N4CCCC4)cc3)c2C#N)C1 | 17.5 µM |
| COc1ccc(C2Oc3ccccc3C3=C2C(c2cccs2)n2ncnc2N3)cc1 (configuration not stated) | 16.3 µM |
| COC(=O)c1c(C)n(-c2ccc(OC)cc2)c2ccc(O)cc12 | 8.97 µM |
| Cc1cc(NC(=O)c2cc(-c3ccncc3)nc3c(C)cccc23)no1 | 6.87 µM |
| CCOC(=O)c1c(OCC)[nH]c2c1cc(O)c1ccccc12 | 17.4 µM |
| COC(=O)C1=C(C)N=c2s/c(=C3\C(=O)Nc4ccccc43)c(=O)n2C1c1ccccc1 (configuration not stated) | 6.31 µM |
| COc1ccc2cc3cc(C(=O)Nc4ccc5c(c4)OCO5)oc3nc2c1 | 4.64 µM |
| CC1(c2ccccc2)CC(C)(C)N2C(=O)C3(C(C#N)=C(N)Oc4cc(O)ccc43)c3cccc1c32 (configuration not stated) | 6.69 µM |
| CCOC(=O)C1=C(N)n2c(s/c(=C/c3ccco3)c2=O)=C(C(=O)OC)C1c1ccco1 (configuration not stated) | 5.98 µM |
| O=c1[nH]c2ccccc2n1C1CCN(CCCC(c2ccc(F)cc2)c2ccc(F)cc2)CC1 | 2.71 µM |
| N#Cc1nc(COc2ccc(-c3ccccc3)cc2)oc1NCCCN1CCOCC1 | 10.6 µM |
| CCC(C)(C)NC(=O)C(c1ccc(C)o1)N(Cc1cccs1)C(=O)Cn1nnc2ccccc21 (configuration not stated) | 11.7 µM |
| COC(=O)/C(=C\Nc1ccc(Cl)cc1Cl)NC(=O)c1ccc(Cl)cc1Cl | 7.64 µM |
| Cc1ccc(-c2nn3c(C)nnc3s2)cc1NC(=O)c1ccc(-c2cccc(Cl)c2)o1 | 4.71 µM |
| O=C(Nc1ccc2nn(-c3ccccc3)nc2c1)c1ccc2c(c1)OCO2 | 20.8 µM |
| N#CC(c1ccccc1)c1ccc2c(C(F)(F)F)cc(C(F)(F)F)nc2n1 (configuration not stated) | 16.7 µM |
| CCCCCn1c(CN2CCN(c3cc(Cl)ccc3C)CC2)nc2c1c(=O)[nH]c(=O)n2C | 3.21 µM |
| COc1c(F)c(F)c(C(=O)Nc2ccc(N3CCN(Cc4ccccc4)CC3)cc2)c(F)c1F | 10.9 µM |
| Cc1cc(C)c2oc(-c3ccc(Cl)c(NC(=O)c4ccc(C#N)cc4F)c3)nc2c1 | 10.9 µM |
| N=c1c2c(ncn1CCN1CCOCC1)Oc1ccc3ccccc3c1C2c1ccccc1 (configuration not stated) | 11.9 µM |
| COc1cc2nc(N3CCN(C(=O)c4ccco4)CC3)nc(N)c2cc1OC | 11.2 µM |

| Structure (SMILES) | EC50 |
| --- | --- |
| Cc1ccc(C(=O)Nc2ncc(Cc3ccc(F)cc3)s2)o1 | 0.277 µM |
| CCCCOc1ccc(C(=O)C(CN2CCOCC2)c2ccccc2)cc1 (configuration not stated) | 3.08 µM |
| COc1ccccc1N1CCN(CC(=O)c2c(C)[nH]c3cc(C)ccc23)CC1 | 10.2 µM |
| C=CCc1ccc(OCC(O)CN2CCC(Cc3ccccc3)CC2)c(OC)c1 (configuration not stated) | 9.81 µM |
| O=S(=O)(CCN(CCS(=O)(=O)C(F)(F)F)CC1CCCO1)C(F)(F)F (configuration not stated) | 12.5 µM |
| COc1ccc(-c2nnc(Nc3nc4c(OC)cccc4s3)o2)cc1 | 4.41 µM |
| Cc1nc2c(-c3ccccc3)c(C)[nH]n2c(=O)c1Cl | 10.5 µM |
| COc1ccc(-c2ccc(C#N)c(SCC(=O)Nc3sc4c(c3C#N)CCC4)n2)cc1OC | 4.67 µM |
| COCCCn1[nH]c2c3c(ccc2c1=O)C(=O)c1ccccc1C3=O | 4.66 µM |
| Cc1ccc(C)c(C(C)NC(=O)C2C3CCC(O3)C2C(=O)O)c1 (configuration not stated) | 16.3 µM |
| Cc1ccc(C)c(N2CCN(CCCNC(=O)Cn3cc4c(n3)CCC(C)C4)CC2)c1 (configuration not stated) | 9.5 µM |
| CCOc1ccccc1-n1c(CN2CCN(C(=O)c3ccco3)CC2)nc2ccccc2c1=O | 12.3 µM |
| COC(=O)c1c(NC(=O)c2ccco2)sc(C(=O)Nc2ccc(F)cc2)c1C | 2.98 µM |
| Cc1cc2c(cc1C)CSC(c1c(O)ccc3ccccc13)SC2 | 5.81 µM |
| O=Cc1ccc(Sc2nnc(-c3ccccc3)o2)c([N+](=O)[O-])c1 | 11.4 µM |
| CN1CCN(CCCN2c3ccccc3Sc3ccc(C(F)(F)F)cc32)CC1 | 6.57 µM |
| Cc1cccc(-c2nnc(NC(=O)c3ccc(Cl)cc3)o2)c1 | 2.78 µM |
| O=C(COc1ccc(Cl)cc1)Nc1ccccc1C(=O)NCc1ccco1 | 16.4 µM |
| CCCSc1nc2c(cnn2-c2ccc(C)cc2)c(=O)[nH]1 | 5.19 µM |
| Cn1nc(C(C)(C)C)cc1C(=O)NCc1ccc(N2CCCC2=O)cc1 | 16 µM |
| Cc1nc2c(C(=O)NCCC(C)C)c[nH]n2c(=O)c1Cc1ccccc1F | 7.02 µM |
| O/N=C1\CC/C(=N\O)c2nn(-c3ccccc3Cl)nc21 | > 10 µM (inactive) |

| Structure (SMILES) | EC50 |
| --- | --- |
| Nc1c(S(=O)(=O)c2ccccc2)c2nc3ccccc3nc2n1/N=C/c1cccc(O)c1 | 6.06 µM |
| O=C(Nc1ccc(Cl)cc1)N1CCCN(Cc2ccc(F)cc2)C1 | 12.6 µM |
| Cc1nn(Cc2ccc(Cl)c(Cl)c2)c(C)c1NC(=O)c1cc(-c2ccc3c(c2)OCO3)on1 | 1.35 µM |
| CCOC(=O)c1sc(NC(=O)CSc2nnnn2-c2ccc(C)cc2C)nc1C | 13.7 µM |
| CCN(CC)CCn1c2ccccc2c2cnc(N)c(C#N)c21 | 15.2 µM |
| CCOC(=O)c1sc(NC(=O)CSc2nnnn2-c2ccc(C)c(C)c2)nc1C | 6.65 µM |
| CCc1cc(-c2[nH]ncc2-c2ccc3c(c2)OCO3)c(O)cc1O | 7.97 µM |
| COc1ccc(C(=O)C(CN2CCOCC2)c2ccccc2)cc1 (configuration not stated) | 11.7 µM |
| CN(C)c1ccc(-c2nn3c(-c4ccc(Cl)cc4Cl)nnc3s2)cc1 | 14.8 µM |
| Cn1c2ccccc2c(=O)c2c(=O)n(C3CCCCC3)c(-c3cccs3)nc21 | 8.3 µM |
| O=C(Nc1ccc(OC(F)F)c(Cl)c1)Nc1ccc2c(c1)OCO2 | 14.8 µM |
| O=C(Nc1ccc2nn(-c3ccccc3)nc2c1)c1ccc2c(c1)OCCO2 | 20 µM |
| CN(C)c1ccc(/C=C(\C#N)C(=O)Nc2nc3c(s2)CCN(Cc2ccccc2)C3)cc1 | 3.88 µM |
| Oc1ccc(Cl)cc1-c1cc(-c2ccco2)[nH]n1 | 13.7 µM |
| CCC1(C)Cc2c(sc3[nH]c(=S)n(Cc4ccccc4)c(=O)c23)CO1 (configuration not stated) | 3.07 µM |
| CCC(C)[C@@H](NC(=O)OC(C)(C)C)c1nnc(S(=O)(=O)Cc2cccc(C)c2)o1 (some centres not stated) | 19.3 µM |
| CCCCN(C)S(=O)(=O)c1ccc(C(=O)Nc2nnc(-c3cccs3)o2)cc1 | 1.69 µM |
| Nc1c(C(=O)NCc2ccccc2)nnn1Cc1cccc(Cl)c1 | 13.9 µM |
| O=C1C2=C(NC(=S)NC2c2ccc(Cl)cc2)NC(c2ccc(Cl)cc2)N1c1ccc(Cl)cc1 (configuration not stated) | 5.96 µM |
| CSc1nc2c(cnn2-c2ccc(C)c(C)c2)c(=O)[nH]1 | 17.8 µM |
| CC(C)=CCC/C(C)=C/CCC(C)NCCN1CCNCC1 (configuration not stated) | 14.6 µM |
| COc1ccccc1OCC(=O)Nc1cccc(-c2nc3ccccc3o2)c1 | 13.7 µM |

| Structure (SMILES) | EC50 |
| --- | --- |
| Cc1ccccc1N1C(=O)CC(Sc2nnc(-c3ccccc3)o2)C1=O (configuration not stated) | 15.2 µM |
| CCOc1cc(/C=C\c2[nH]c(=O)[nH]c(=O)c2[N+](=O)[O-])ccc1OC(C)CC (configuration not stated) | 4.12 µM |
| Cn1c(=O)n(C)c2cc(C(=O)Nc3ccc4c(c3)OCO4)ccc21 | 11.6 µM |
| Oc1ccccc1-c1cc(-c2ccccc2Cl)[nH]n1 | 12.5 µM |
| CC(=O)c1cccc(NC(=O)Nc2ccc3c(c2)N(C)C(=O)CS3)c1 | 9.94 µM |
| CCN(CC)CCn1c(=N)n(CCOc2ccccc2)c2ccccc21 | 14.2 µM |
| CCCCn1c(SCC(=O)Nc2cc(NC(=O)c3ccco3)ccc2C)nc2ccccc2c1=O | 12.2 µM |
| Cc1ccc(/C=C/C(=O)c2ccccc2)cc1 | 17.1 µM |
| Cc1cc(S(=O)(=O)N2CCN(Cc3ccc4c(c3)OCO4)CC2)cc(C)c1N1CCCC1=O | 18.3 µM |
| Nc1nc(NC(=O)c2cccc(S(=O)(=O)N3CCCCCC3)c2)nc(-c2ccccc2)n1 | 12.8 µM |
| CN1C[C@H](CNC(=O)OCc2ccccc2)C[C@@H]2c3cccc4c3c(cn4C)C[C@H]21 | 8.44 µM |
| CCN(CC(O)Cn1c2ccccc2c2ccccc21)S(=O)(=O)c1ccc(C)cc1 (configuration not stated) | 11.5 µM |
| NS(=O)(=O)c1ccc(N=Cc2c(O)n(C3CCCCC3)c(=O)n(C3CCCCC3)c2=O)cc1 | 5 µM |
| Oc1ccccc1-c1nnc(SCCN2CCOCC2)n1Cc1ccccc1 | 13.6 µM |
| CC1(C)CC(=O)C2=C(C1)Oc1nc3ccccc3cc1C2C(C#N)C#N (configuration not stated) | 11.4 µM |
| CC(C)(C)OC(=O)N[C@@H](Cc1ccccc1)c1nnc(S(=O)(=O)Cc2cccc(F)c2)o1 | 14.3 µM |
| CC1CC(C)CN(S(=O)(=O)c2ccc(C(=O)Nc3nnc(-c4cccs4)o3)cc2)C1 (configuration not stated) | 3.04 µM |
| C=C(C)COc1ccc(-c2n[nH]c(C)c2-c2ccccc2OC)c(O)c1 | 13 µM |
| Cc1cc2c(N=O)c(NO)ccc2[nH]1 | 5.96 µM |
| CCCCc1ccc(Nc2nc(CCC)cc(=O)[nH]2)cc1 | 9.15 µM |
| COC(=O)c1ccc2c(=O)n(Cc3ccco3)c(SCC(=O)Nc3ccc(C)c(Cl)c3)nc2c1 | 9.21 µM |
| Oc1c(I)cc(Cl)c2cccnc12 | 1.94 µM |

| Structure (SMILES) | EC50 |
| --- | --- |
| CC(C)Cn1c(N)c(C(=O)NCc2cccs2)c2nc3ccccc3nc21 | 10.5 µM |
| CCOC(=O)c1c(N)sc2c(OC)c(Br)ccc12 | 16.8 µM |
| Cc1ccc(-n2c(SCC(=O)Nc3ccc4c(c3)OCO4)nnc2-c2cccs2)cc1 | 8.21 µM |
| CN(c1ccccc1)S(=O)(=O)c1ccc(C(=O)Nc2nnc(-c3ccc(F)cc3)o2)cc1 | 1.74 µM |
| Cn1c(CNc2cccc(Cl)c2)nnc1SCC(=O)OC1CCCCC1 | 11.1 µM |
| CCCOC(=O)c1ccc(Oc2c(-c3ccc(OC)cc3O)n[nH]c2C)cc1 | 9.48 µM |
| Cn1c(=O)n(C)c2cc(NC(=O)CCl)ccc21 | 12.2 µM |
| Cc1ccc2c(C)ccc(O)c2n1 | 7.33 µM |
| CCCc1cc(C(=O)Cc2ccc(F)cc2)c(O)cc1O | 10 µM |
| Cc1cccc(Nc2nc(NCc3ccco3)nc(N3CCOCC3)n2)c1 | 2.15 µM |
| O=C1NCCCC2c3cc(O)c4ccccc4c3OC12N1CCCCC1 (configuration not stated) | 3.25 µM |
| Cc1cc(/C=C2\C(=N)N3C(SCc4ccccc4)=NSC3=NC2=O)c(C)n1Cc1ccccc1 | 5.4 µM |
| COc1cc(NC(=O)Nc2cccc(Cl)c2)c(OC)cc1NC(=O)CN1CCCCC1 | 5.49 µM |
| CN1CCN(c2ccccc2NC(=O)c2ccc(-c3ccc(Cl)cc3Cl)o2)CC1 | 6.37 µM |
| COc1ccccc1-c1nnc2n1N=C(c1ccc(O)c(O)c1)CS2 | 0.847 µM |
| Cc1ccccc1CS(=O)(=O)c1nnc([C@H](Cc2ccccc2)NC(=O)OC(C)(C)C)o1 | 11.4 µM |
| CCCCCCCCOC(=O)C1=C(C)Nc2nnnn2C1c1cccs1 (configuration not stated) | 6.74 µM |
| COc1cccc(C(=O)c2sc(NC(C)C)nc2N)c1 | 16.2 µM |
| CCc1ccc(NC(=O)CCc2nc3cccnc3n2Cc2ccc(OC)cc2)cc1 | 13.3 µM |
